Bioassay records from PubChem BioAssay.
ABHD5-PLIN5 inh: ABHD5-PLIN5 interaction inhibitors, primary screen, cell lysate, split luciferase complementation, luminescence. AID 602281, 2012. Perilipin-5 (Homo sapiens) + 1-acylglycerol-3-phosphate O-acyltransferase ABHD5 (Homo …. inhibition, % at 4 µM. actives 0.78% (n = 360,000). Split G. princeps luciferase complementation, 4 h;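 active means inhibition above the mean inhibition across every tested compound plus 3 SD, cut at about 22% in these data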;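 further: 0% = DMSO only wells and the 100% control is not disclosed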
Target sequence (Q00G26 whole entry, looked up): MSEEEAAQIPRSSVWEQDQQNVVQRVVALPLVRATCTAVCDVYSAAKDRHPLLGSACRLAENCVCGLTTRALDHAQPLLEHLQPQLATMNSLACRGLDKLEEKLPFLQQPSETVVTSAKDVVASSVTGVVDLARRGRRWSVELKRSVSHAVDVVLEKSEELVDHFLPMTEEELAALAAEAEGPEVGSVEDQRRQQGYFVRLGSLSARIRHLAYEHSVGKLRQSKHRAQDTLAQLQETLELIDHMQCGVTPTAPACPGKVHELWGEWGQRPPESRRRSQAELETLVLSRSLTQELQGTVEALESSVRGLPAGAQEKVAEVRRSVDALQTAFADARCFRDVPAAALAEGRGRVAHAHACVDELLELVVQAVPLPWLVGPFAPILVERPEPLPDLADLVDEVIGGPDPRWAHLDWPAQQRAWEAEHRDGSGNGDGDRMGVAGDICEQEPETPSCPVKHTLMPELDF
Target sequence (Q8WTS1 whole entry, looked up): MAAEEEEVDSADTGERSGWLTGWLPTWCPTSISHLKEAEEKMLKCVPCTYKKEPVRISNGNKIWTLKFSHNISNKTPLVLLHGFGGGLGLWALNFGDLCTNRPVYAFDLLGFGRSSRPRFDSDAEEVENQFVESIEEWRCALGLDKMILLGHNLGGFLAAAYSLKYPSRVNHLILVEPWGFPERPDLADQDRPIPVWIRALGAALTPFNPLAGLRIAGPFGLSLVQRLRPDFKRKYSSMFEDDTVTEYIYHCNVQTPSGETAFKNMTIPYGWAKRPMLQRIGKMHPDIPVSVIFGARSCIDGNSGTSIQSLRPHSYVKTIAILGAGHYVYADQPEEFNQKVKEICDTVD
CHOP UPR activ: activators of apoptotic CHOP UPR arm, primary screen, cell-based, CHO-CHOP luciferase reporter, luminescence, uHTS. actives 0.34% (n = 330,000). AID 449763, 2010. UPR activation; percent of tunicamycin response over DMSO baseline. activation, % at 10 µM;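 active means at 10 µM dose, activation of 40% or more, normalized to positive control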;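 further: 100% = tunicamycin at 10 µg/mL and 0% = DMSO alone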
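assay system = CHO CHOP reporter cells | amount = 500 CHO-CHOP cells per well | buffer or medium = F12 with 10% FBS | incubation = 16-18 h cell attachment, then 6 h compound exposure, 37 °C | detection = luminescence read with Steady-Glo | read-out = percent activation relative to tunicamycin control | controls = tunicamycin high control, DMSO low control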
UPR XBP1 act: activators of adaptive XBP1 UPR arm, primary screen, cell-based, CHO-XBP1 luciferase reporter, luminescence, uHTS | IRE1-XBP1 UPR activation; percent of tunicamycin response, DMSO as zero | activation, % at 20 µM | actives 0.33% (n = 330,000);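 active means versus positive control, 20 µM dose yields 30% or more activation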;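 further: 100% = tunicamycin at 10 µg/mL and 0% = DMSO only wells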
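assay system = CHO-XBP1 luciferase reporter cells | amount = 1000 cells/well | buffer or medium = F12 plus 10% FBS | compound dosing = single point, 20 µM final compound, 1% DMSO | incubation = 16-18 h cell attachment at 37 °C, then 6 h compound exposure | detection = Steady-Glo luminescence read | controls = tunicamycin 10 µg/mL and vehicle-only wells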
Mdm2 MdmX PPI: inhibitors of human Mdm2-MdmX association, primary screen, cell-based, luminescence, split luciferase, SaOS-2, uHTS; actives 3% (n = 330,000); inhibition, % at 8 µM; Protein Mdm4 (Homo sapiens) + E3 ubiquitin-protein ligase Mdm2 (Homo sapiens), …; SaOS-2 split-luciferase Mdm2/MdmX complementation;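 active means inhibition of at least 50% at 8 µM in the primary screen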
Granule exo inh: LAMP-1 surface exposure blockers, TALL-104 cells – cell-based, flow cytometry, MLPCN library, primary screen. TALL-104 LAMP-1 surface exposure; cells stimulated with thapsigargin and PMA. inhibition, % at 10 µM. actives 0.66% (n = 360,000). AID 651702, 2012;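 active means inhibition above about 55%, limit read from the data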
Mdm2-MdmX conf: Mdm2-MdmX complex disruptors, retested hits, confirmation, luminescence, single concentration. AID 489028, 2010. Mdm2-MdmX binding, luminescent assay. shares compounds with Mdm2 MdmX PPI. actives 55% (n = 10,000). inhibition, % at 8 µM; in the data active means inhibition above about 40%
Full FLuc ctr: full-length luciferase signal inhibition, confirmation, counter-screen for Mdm2/MdmX interaction inhibitor project, cell-based, single concentration, SaOS-2. shares compounds with Mdm2 MdmX PPI. SaOS-2 full-length luciferase counterscreen, luminescence. inhibition, % at 8 µM. actives 77% (n = 6,200). AID 504607, 2011;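 active means mean inhibition at 8 µM reaching about 37%, which flags the compound as non-specific, limit read from the data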;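 further: p53-null SaOS-2 cells with luciferase driven by a doxycycline-inducible promoter; compound on cells about two nights before reading with doxycycline added after day one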
Starred values were filed as active, the others as inactive; / = no result given. Compounds with a hit are over-represented: about 4% of the library has one in this group of screens.

SMILES	ABHD5-PLIN5 inh	CHOP UPR activ	UPR XBP1 act	Mdm2 MdmX PPI	Granule exo inh	Mdm2-MdmX conf	Full FLuc ctr
CCOC(=O)C1(NC(=O)C2(NC(=O)CN3C(=O)c4ccccc4C3=O)CCCC2)CCCC1	-5	/	/	/	17	/	/
NNc1ccc2c(C(F)(F)F)cc(C(F)(F)F)nc2n1	-2	-1	-4	29	5	/	/
Nn1c(Nc2ccccc2)nc2sc3c(c2c1=O)CCCC3	-7	1	3	-6	-2	/	/
CCCCn1c(-c2nonc2N)nc2ccccc21	1	2	-1	61*	0	45*	50*
Nc1c(N(CCC2=CCCCC2)C(=O)COc2ccc(F)cc2)c(=O)[nH]c(=O)n1Cc1ccccc1	-12	-1	-1	53*	30	11	/
O=C(c1ccc2c(c1)N(Cc1cccc(Cl)c1)C(=O)c1ccccc1S2(=O)=O)N1CCN(c2ccccn2)CC1	10	2	2	65*	4	20	/
COc1cccc(NC(=O)Cn2c3ccc(OC)cc3c3nc4n(c(=O)c32)CCS4)c1	8	0	4	37	-1	/	/
COc1cc(C(=O)O/N=C(\N)c2ccc([N+](=O)[O-])cc2)cc(OC)c1OC	-1	-1	3	75*	4	36	95*
O=C(NCC(c1cccs1)N1CCOCC1)c1ccc(Cl)cc1 (centres undefined)	4	-2	-1	44	-1	/	/
CC(=O)N(/N=C1\Sc2ccccc2C1=O)c1ccc(C)cc1C	9	-8	-6	65*	-1	76*	107*
COc1cccc(/C=C2\SC(=O)N(CCC(=O)N3CCCCC3CCO)C2=O)c1 (centres undefined)	12	0	-4	15	2	/	/
O=c1cccc2c1c1cc[nH]c3ccc(=O)n2c31	-2	3	5	73*	-2	68*	53*
CC(=O)N(/N=C1\Sc2ccccc2C1=O)c1ccccc1C	13	6	10	-42	-6	/	/
O=C1/C(=C/c2ccc3c(c2)OCO3)SC(=S)N1CCC(=O)N(CCO)c1ccccc1	-8	/	/	/	-3	/	/
COc1ccc(N=Cc2c(O)n(-c3ccc(OC)cc3)c(=O)c3ccccc23)cc1	3	2	20	50	-1	/	/
COc1cc(/C=C2\CCC/C(=C\c3ccc(O)c(OC)c3)C2=O)ccc1O	10	25	16	100*	16	89*	22
COc1ccc(-c2oc(=O)c3cc(OC)c(OC)cc3c2/C=C/c2ccc(OC(C)=O)cc2)cc1	8	15	18	60*	-5	38	63*
O=C(CCS(=O)(=O)c1ccccc1)Nc1nc2ccc(F)cc2s1	-7	2	-1	67*	8	65*	72*
COc1cccc(-c2ccc(CN3C(C)C(=O)N(Cc4cn(Cc5ccco5)nn4)CCS3(=O)=O)cc2)c1OC (centres undefined)	12	/	/	/	-5	/	/
Cc1ccc2nc(/C(C#N)=C\c3ccc(Oc4ccc(C(F)(F)F)cc4[N+](=O)[O-])cc3)[nH]c2c1	-1	0	4	61*	1	44*	75*
CCOc1ccccc1OCCC(=O)N1CCN(S(=O)(=O)c2ccccc2[N+](=O)[O-])CC1	6	0	-1	62*	-1	19	/
O=C(CN1C(=O)/C(=C\c2cccc(F)c2)Oc2ccccc21)N1CCN(c2ccccn2)CC1	11	1	0	42	-1	/	/
CSCCC(NC(=O)c1ccccc1)C(=O)OCC(=O)Nc1ccc(C)c(Cl)c1 (centres undefined)	-9	-1	-1	10	0	/	/
CCc1ccc2nc(SCC(=O)Nc3ccccc3N3CCOCC3)c(C#N)cc2c1	-5	0	2	67*	4	60*	46*
CCN1CCN(c2c(Cl)cccc2NC(=O)c2ccc([N+](=O)[O-])o2)CC1	1	3	-3	55*	6	28	/
SMILES	ABHD5-PLIN5 inh	CHOP UPR activ	UPR XBP1 act	Mdm2 MdmX PPI	Granule exo inh	Mdm2-MdmX conf	Full FLuc ctr
Cc1nc(SCC(=O)Nc2ccc(S(=O)(=O)N3CCOCC3)cc2)c2c(C)c(C)sc2n1	-2	0	-1	82*	0	44*	29
CCN(CC)CCOc1c(C)cccc1Cl	-2	1	-3	-13	-3	/	/
CCCn1c2ccccc2c2cnn(CC(=O)NC3CCCC(C)C3C)c(=O)c21 (centres undefined)	3	0	25	89*	14	-2	/
CC(=O)c1c(C)[nH]c(C(=O)CSc2ncnc3sc(-c4ccccc4)cc23)c1C	0	5	-2	51*	7	6	/
COc1cc(-c2ccc(Nc3ccccc3C(=O)O)c(OC)c2)ccc1Nc1ccccc1C(=O)O	4	0	-5	81*	20	32	/
COc1ccccc1OCC(=O)N(Cc1nc(-c2ccc(Cl)cc2)no1)C(C)C	-5	1	-2	-8	-1	/	/
Cc1ccc(NC(=O)CC2S/C(=N/N=C/c3ccco3)NC2=O)cc1Cl (centres undefined)	1	-2	1	-10	-5	/	/
COc1ccc(CN2C(=NC(=O)c3ccccc3)SC3CS(=O)(=O)CC32)cc1OC (centres undefined)	13	0	1	-4	2	/	/
CCc1nnc(NC(=O)CCS(=O)(=O)c2ccccc2)s1	-4	-1	-3	51*	-18	24	/
CNC(=O)CSc1nnnn1-c1cc(C)ccc1C	-2	-1	-1	-3	0	/	/
Cc1nc2ccccn2c1-c1csc(Nc2ccc(C(=O)O)cc2)n1	-10	-3	2	53*	14	54*	63*
O=[N+]([O-])c1cccc(-c2cc3ccccc3[nH]2)c1	-10	3	0	16	-13	/	/
COC(=O)c1ccc(C2C(C#N)=C(N)Oc3cc(N)ccc32)cc1 (centres undefined)	8	0	-5	16	-10	/	/
CC(=O)c1c(C)[nH]c(C(=O)N2CCN(c3cc(Cl)ccc3C)CC2)c1C	1	0	-1	73*	3	75*	34
